# Measurements as given in ChEMBL document CHEMBL1629635, “Effect of DNase and antibiotics on biofilm characteristics” (2009).
# Active and inactive are the calls of the source. No cut-off for these calls is given here.
# Legend:
# Acinetobacter baumannii [1] = experiment: Antimicrobial activity against Acinetobacter baumannii VT 126 by broth microdilution method; type: functional
# Procedure, shortened: (§1)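 MICs by broth microdilution following CLSI guidelines, in cation-adjusted Mueller-Hinton broth or Haemophilus test medium broth. Cultures were grown at 37°C without shaking.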
# Haemophilus influenzae [2] = experiment: Antimicrobial activity against Haemophilus influenzae VT450-2006 by broth microdilution method; type: functional; procedure, shortened: as §1
# Klebsiella pneumoniae [3] = experiment: Antimicrobial activity against Klebsiella pneumoniae VT 1367 by broth microdilution method; type: functional; procedure, shortened: as §1
# Escherichia coli [4] = experiment: Antimicrobial activity against Escherichia coli ATCC 25922 by broth microdilution method; type: functional; procedure, shortened: as §1
# Pseudomonas aeruginosa [5] = experiment: Antimicrobial activity against Pseudomonas aeruginosa ATCC 27853 by broth microdilution method; type: functional; procedure, shortened: as §1
# Staphylococcus aureus [6] = experiment: Antimicrobial activity against Staphylococcus aureus ATCC 29213 by broth microdilution method; type: functional; procedure, shortened: as §1
# Streptococcus pyogenes [7] = experiment: Antimicrobial activity against Streptococcus pyogenes VT 59 by broth microdilution method; type: functional; procedure, shortened: as §1
# Acinetobacter baumannii [8] = experiment: Bactericidal activity against Acinetobacter baumannii VT 126 assessed as eradication of pre-formed biofilm at 1 to 10 times MIC after 24 hrs; type: functional, organism-based
# Procedure, shortened: (§2)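 Biofilms were grown 24 h at 37°C in 96-well plates from a 24-h broth culture (inoculum 7.53 ± 0.22 log10 CFU/ml). […] Read-out was crystal-violet biomass (OD570) and CFU by serial dilution plating.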
# Haemophilus influenzae [9] = experiment: Bactericidal activity against Haemophilus influenzae VT450-2006 assessed as eradication of pre-formed biofilm at 1 to 10 times MIC after 24 hrs; type: functional, organism-based; procedure, shortened: as §2
# Klebsiella pneumoniae [10] = experiment: Bactericidal activity against Klebsiella pneumoniae VT 1367 assessed as eradication of pre-formed biofilm at 1 to 10 times MIC after 24 hrs; type: functional, organism-based; procedure, shortened: as §2
# Escherichia coli [11] = experiment: Bactericidal activity against Escherichia coli ATCC 25922 assessed as eradication of pre-formed biofilm at 1 to 10 times MIC after 24 hrs; type: functional, organism-based; procedure, shortened: as §2
# Pseudomonas aeruginosa [12] = experiment: Bactericidal activity against Pseudomonas aeruginosa ATCC 27853 assessed as eradication of pre-formed biofilm at 1 to 10 times MIC after 24 hrs; type: functional, organism-based; procedure, shortened: as §2
# Staphylococcus aureus [13] = experiment: Bactericidal activity against Staphylococcus aureus ATCC 29213 assessed as eradication of pre-formed biofilm at 1 to 10 times MIC after 24 hrs by serial dilution; type: functional, organism-based; procedure, shortened: as §2
# Streptococcus pyogenes [14] = experiment: Bactericidal activity against Streptococcus pyogenes VT 59 assessed as eradication of pre-formed biofilm at 1 to 10 times MIC after 24 hrs; type: functional, organism-based; procedure, shortened: as §2
# Acinetobacter baumannii [15] = experiment: Bactericidal activity against Acinetobacter baumannii VT 126 assessed as eradication of pre-formed biofilm at 50 times MIC after 24 hrs by serial dilution; type: functional
# Procedure, shortened: (§3)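 Preformed 24-h biofilms in 96-well plates got antibiotic at 50 times MIC, DNase I at 5 μg/ml, or both, for 24 h at 37°C. Wells were scraped into 1.0 ml of 0.15 M phosphate buffer pH 7.2, serially diluted and plated; result is log10 CFU/well. Mean ± SEM of three independent experiments, counts done in triplicate.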
# Haemophilus influenzae [16] = experiment: Bactericidal activity against Haemophilus influenzae VT450-2006 assessed as eradication of pre-formed biofilm at 50 times MIC after 24 hrs by serial dilution; type: functional; procedure, shortened: as §3
# Klebsiella pneumoniae [17] = experiment: Bactericidal activity against Klebsiella pneumoniae VT 1367 assessed as eradication of pre-formed biofilm at 50 times MIC after 24 hrs by serial dilution; type: functional; procedure, shortened: as §3
# Escherichia coli [18] = experiment: Bactericidal activity against Escherichia coli ATCC 25922 assessed as eradication of pre-formed biofilm at 50 times MIC after 24 hrs by serial dilution; type: functional; procedure, shortened: as §3
# Pseudomonas aeruginosa [19] = experiment: Bactericidal activity against Pseudomonas aeruginosa ATCC 27853 assessed as eradication of pre-formed biofilm at 50 times MIC after 24 hrs by serial dilution; type: functional; procedure, shortened: as §3
# Staphylococcus aureus [20] = experiment: Bactericidal activity against Staphylococcus aureus ATCC 29213 assessed as eradication of pre-formed biofilm at 50 times MIC after 24 hrs by serial dilution; type: functional; procedure, shortened: as §3
# Streptococcus pyogenes [21] = experiment: Bactericidal activity against Streptococcus pyogenes VT 59 assessed as eradication of pre-formed biofilm at 50 times MIC after 24 hrs by serial dilution; type: functional; procedure, shortened: as §3
# Escherichia coli [22] = experiment: Bactericidal activity against Escherichia coli ATCC 25922 assessed as eradication of pre-formed biofilm at 50 times MIC after 24 hrs; type: functional
# Procedure, shortened: (§4)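 24-h, 37°C 96-well biofilms were washed three times with 0.15 M phosphate buffer pH 7.2. They were treated 24 h at 37°C with antibiotic at 50 times MIC, alone or with DNase I at 5 μg/ml, in medium. Biomass: 0.1% crystal violet for 30 min at room temperature, water washes, ethanol-acetone (80:20) solubilization, absorbance at 570 nm.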
# Pseudomonas aeruginosa [23] = experiment: Bactericidal activity against Pseudomonas aeruginosa ATCC 27853 assessed as eradication of pre-formed biofilm at 50 times MIC after 24 hrs; type: functional; procedure, shortened: as §4
# Streptococcus pyogenes [24] = experiment: Bactericidal activity against Streptococcus pyogenes VT 59 assessed as eradication of pre-formed biofilm at 50 times MIC after 24 hrs; type: functional; procedure, shortened: as §4
# Staphylococcus aureus [25] = experiment: Bactericidal activity against Staphylococcus aureus ATCC 29213 assessed as eradication of pre-formed biofilm at 50 times MIC after 24 hrs; type: functional; procedure, shortened: as §4
# Acinetobacter baumannii [26] = experiment: Bactericidal activity against Acinetobacter baumannii VT 126 assessed as eradication of pre-formed biofilm at 50 times MIC after 24 hrs; type: functional; procedure, shortened: as §4
# Haemophilus influenzae [27] = experiment: Bactericidal activity against Haemophilus influenzae VT450-2006 assessed as eradication of pre-formed biofilm at 50 times MIC after 24 hrs; type: functional; procedure, shortened: as §4
# Klebsiella pneumoniae [28] = experiment: Bactericidal activity against Klebsiella pneumoniae VT 1367 assessed as eradication of pre-formed biofilm at 50 times MIC after 24 hrs; type: functional; procedure, shortened: as §4
MIC (Acinetobacter baumannii [1]) [µg/mL],MIC (Haemophilus influenzae [2]) [µg/mL],MIC (Klebsiella pneumoniae [3]) [µg/mL],MIC (Escherichia coli [4]) [µg/mL],MIC (Pseudomonas aeruginosa [5]) [µg/mL],MIC (Staphylococcus aureus [6]) [µg/mL],MIC (Streptococcus pyogenes [7]) [µg/mL],SMILES,inhibition (Acinetobacter baumannii [8]),inhibition (Haemophilus influenzae [9]),inhibition (Klebsiella pneumoniae [10]),inhibition (Escherichia coli [11]),inhibition (Pseudomonas aeruginosa [12]),inhibition (Staphylococcus aureus [13]),inhibition (Streptococcus pyogenes [14]),log10cfu (Acinetobacter baumannii [15]),log10cfu (Haemophilus influenzae [16]),log10cfu (Klebsiella pneumoniae [17]),log10cfu (Escherichia coli [18]),log10cfu (Staphylococcus aureus [20]),log10cfu (Streptococcus pyogenes [21]),further results
50,0.5,64,16,128,0.025,0.25,CC1(C)S[C@@H]2[C@H](NC(=O)[C@H](N)c3ccccc3)C(=O)N2[C@H]1C(=O)O [AMPICILLIN],inactive,inactive,inactive,inactive,inactive,inactive,inactive,8.29,8.44,8.33,8.55,9.51,8.16,log10cfu (Pseudomonas aeruginosa [19]): 8.62; inhibition (INH) (Escherichia coli [22]): 10%; inhibition (INH) (Pseudomonas aeruginosa [23]): 10%
–,1,–,–,–,0.3,0.25,CC[C@H]1OC(=O)[C@H](C)[C@@H](O[C@H]2C[C@@](C)(OC)[C@@H](O)[C@H](C)O2)[C@H](C)[C@@H](O[C@@H]2O[C@H](C)C[C@H](N(C)C)[C@H]2O)[C@](C)(O)C[C@@H](C)CN(C)[C@H](C)[C@@H](O)[C@]1(C)O [AZITHROMYCIN],inactive,inactive,inactive,inactive,inactive,inactive,inactive,–,8.14,–,–,9.75,8.24,inhibition (INH) (Streptococcus pyogenes [24]): 20%
1.5,0.16,0.06,1.5,64,3.8,0.03,CO/N=C(\C(=O)N[C@@H]1C(=O)N2C(C(=O)O)=C(COC(C)=O)CS[C@H]12)c1csc(N)n1 [CEFOTAXIME],inactive,inactive,inactive,inactive,inactive,inactive,inactive,8.32,8.45,8.54,8.66,9.67,8.2,log10cfu (Pseudomonas aeruginosa [19]): 8.68; inhibition (INH) (Escherichia coli [22]): 10%; inhibition (INH) (Pseudomonas aeruginosa [23]): 10%
8,0.07,0.15,0.035,0.6,0.3,0.5,C[C@H]1COc2c(N3CCN(C)CC3)c(F)cc3c(=O)c(C(=O)O)cn1c23.C[C@H]1COc2c(N3CCN(C)CC3)c(F)cc3c(=O)c(C(=O)O)cn1c23.O [LEVOFLOXACIN],inactive,inactive,inactive,inactive,inactive,inactive,inactive,8.26,8.25,8.62,8.46,7.39,6.39,log10cfu (Pseudomonas aeruginosa [19]): 8.69; inhibition (INH) (Staphylococcus aureus [25]): 10%; inhibition (INH) (Streptococcus pyogenes [24]): 10%; inhibition (INH) (Acinetobacter baumannii [26]): 10%; inhibition (INH) (Haemophilus influenzae [27]): 10%; inhibition (INH) (Klebsiella pneumoniae [28]): 10%; inhibition (INH) (Escherichia coli [22]): 10%; inhibition (INH) (Pseudomonas aeruginosa [23]): 10%
8,0.8,16,8,16,0.25,0.25,CO[C@H]1/C=C/O[C@@]2(C)Oc3c(C)c(O)c4c(O)c(c(/C=N/N5CCN(C)CC5)c(O)c4c3C2=O)NC(=O)/C(C)=C\C=C\[C@H](C)[C@H](O)[C@@H](C)[C@@H](O)[C@@H](C)[C@H](OC(C)=O)[C@@H]1C [RIFAMPIN],inactive,inactive,inactive,inactive,inactive,inactive,inactive,8.15,8.14,8.5,8.58,7.5,6.44,log10cfu (Pseudomonas aeruginosa [19]): 8.56; inhibition (INH) (Staphylococcus aureus [25]): 10%; inhibition (INH) (Streptococcus pyogenes [24]): 10%; inhibition (INH) (Acinetobacter baumannii [26]): 10%; inhibition (INH) (Haemophilus influenzae [27]): 10%; inhibition (INH) (Klebsiella pneumoniae [28]): 10%; inhibition (INH) (Escherichia coli [22]): 10%; inhibition (INH) (Pseudomonas aeruginosa [23]): 10%
